Data set [1] has as its system Vesicular stomatitis virus. Description: Antiviral activity against Vesicular stomatitis virus infected in primary rabbit kidney cells assessed as inhibition of virus-induced cytopathogenicity. The class given is functional. (Damage to the host cells serves as the signal in cytopathic effect assays.)
Data set [2] concerns Human alphaherpesvirus 1. Put plainly: Antiviral activity against Herpes simplex virus 1 infected in human skin fibroblasts assessed as inhibition of virus-induced cytopathogenicity. The class given is functional.
Data set [3] has as its system Human alphaherpesvirus 1. Put plainly: Antiviral activity against Herpes simplex virus 1 infected in primary rabbit kidney cells assessed as inhibition of virus-induced cytopathogenicity. The class given is functional.
Data set [4] in a line: Dissociation constant, pKa of the compound by spectrophotometric analysis. The class given is physicochemical. An outline of the steps:
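Determined spectrophotometrically in Teorell-Stenhagen buffers.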

For the compound `N#Cc1cn([C@@H]2O[C@H](CO)[C@@H](O)[C@H]2O)c(=O)[nH]c1=O`, the figures for the ID50 (in data set [1]; in the data set on Human alphaherpesvirus 1 [2]; in the data set with Human alphaherpesvirus 1 [3]) were greater than 7 ×10⁻⁴ M, greater than 7 ×10⁻⁴ M and 3.7 ×10⁻⁴ M, respectively.
For the compound `N#Cc1cn([C@H]2C[C@H](O)[C@@H](CO)O2)c(=O)[nH]c1=O`, the pKa in data set [4] was 6.8. The values for the ID50 in the data set with Human alphaherpesvirus 1 [2] and in the data set with Human alphaherpesvirus 1 [3] were greater than 7 ×10⁻⁴ M and 1.6 ×10⁻⁴ M, respectively.
On to `O=c1[nH]c(=O)n([C@H]2C[C@H](O)[C@@H](CO)O2)cc1Br` [BROXURIDINE], for which the ID50 with Human alphaherpesvirus 1 [2] and in the data set on Human alphaherpesvirus 1 [3] was 3.2 ×10⁻⁷ M each time.
For `O=c1[nH]c(=O)n([C@H]2C[C@H](O)[C@@H](CO)O2)cc1Cl` [CHLORODEOXYURIDINE], the ID50 with Human alphaherpesvirus 1 [2] and in the data set on Human alphaherpesvirus 1 [3] was 7.6 ×10⁻⁷ M throughout.
As to `O=c1[nH]c(=O)n([C@H]2C[C@H](O)[C@@H](CO)O2)cc1F` [FLOXURIDINE], the values for the ID50 in the data set with Human alphaherpesvirus 1 [2] and in the data set with Human alphaherpesvirus 1 [3] were 4 ×10⁻⁷ M and 1.6 ×10⁻⁷ M, respectively.
Regarding `O=c1[nH]c(=O)n([C@H]2C[C@H](O)[C@@H](CO)O2)cc1I` [IDOXURIDINE], the pKa in data set [4] is 8.2. In addition, the ID50 in the data set with Human alphaherpesvirus 1 [2] and with Human alphaherpesvirus 1 [3] was 5.7 ×10⁻⁷ M in each case.
As to `O=c1[nH]c(=O)n([C@H]2C[C@H](O)[C@@H](CO)O2)cc1C(F)(F)F` [TRIFLURIDINE], the ID50 with Human alphaherpesvirus 1 [2] worked out at 1.3 ×10⁻⁶ M; with Human alphaherpesvirus 1 [3], 6.6 ×10⁻⁷ M.
For `Nc1ncnc2c1ncn2[C@@H]1O[C@H](CO)[C@@H](O)[C@@H]1O` [VIDARABINE], in that order: 3.7 ×10⁻⁵ M and 1.5 ×10⁻⁵ M.

What is called pKa is the pH at which an ionisable group is half protonated. A higher pKa goes with a group that holds its proton tightly.
